Legend:
[1] = Cytotoxicity against human GES1 cells assessed as inhibition of cell growth incubated for 72 hrs by MTT assay; format: toxicity, cell-based
MGC-803 = assay: Antiproliferative activity against human MGC-803 cells assessed as inhibition of cell growth incubated for 72 hrs by MTT assay; format: functional, cell-based; details: MGC-803, 72 h
Summary of the method: (§1)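 Antiproliferative screen in gastric cancer lines MGC-803, HGC-27 and BGC-823 by MTT assay; IC50 reported as mean ± SD.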

BGC-823 = assay: Antiproliferative activity against human BGC-823 cells assessed as inhibition of cell growth incubated for 72 hrs by MTT assay; format: functional, cell-based; details: BGC-823, 72 h; summary of the method: as §1
HGC-27 = assay: Antiproliferative activity against human HGC-27 cells assessed as inhibition of cell growth incubated for 72 hrs by MTT assay; format: functional, cell-based; details: HGC-27, 72 h; summary of the method: as §1
PC-9 = assay: Antiproliferative activity against human PC-9 cells assessed as inhibition of cell growth incubated for 72 hrs by MTT assay; format: functional, cell-based; details: PC-9, 72 h
MCF7 = assay: Antiproliferative activity against human MCF7 cells assessed as inhibition of cell growth incubated for 72 hrs by MTT assay; format: functional, cell-based; details: MCF7, 72 h
NCI-H1975 = assay: Antiproliferative activity against human NCI-H1975 cells assessed as inhibition of cell growth incubated for 72 hrs by MTT assay; format: functional, cell-based; details: NCI-H1975, 72 h

| Structure (SMILES) | IC50 at 72 h [1] [µM] | IC50 (MGC-803) [µM] | IC50 (BGC-823) [µM] | IC50 (HGC-27) [µM] | IC50 (PC-9) [µM] | IC50 (MCF7) [µM] | IC50 (NCI-H1975) [µM] |
| --- | --- | --- | --- | --- | --- | --- | --- |
| Cc1cc(N2CC[C@@H](C)[C@@H](N(C)c3ncnc4[nH]ccc34)C2)n2nc(SCc3ccc(Br)cc3)nc2n1 | 55.6 | 4.02 | 28 | 19.5 | – | – | – |
| Cc1cc(N2CC[C@@H](C)[C@@H](N(C)c3ncnc4[nH]ccc34)C2)n2nc(SCc3ccc(F)c(Cl)c3)nc2n1 | > 100 | 52 | 98.9 | > 100 | – | – | – |
| Cc1cc(N2CC[C@@H](C)[C@@H](N(C)c3ncnc4[nH]ccc34)C2)n2nc(SCC3CC3)nc2n1 | 27.9 | 9.54 | 36.5 | 21.4 | – | – | – |
| C[C@@H]1CCN(c2c3c(nc4ncnn24)CCC3)C[C@@H]1N(C)c1ncnc2[nH]ccc12 | > 100 | 55.9 | > 100 | 50.5 | – | – | – |
| Cc1cc(N2CC[C@@H](C)[C@@H](N(C)c3ncnc4[nH]ccc34)C2)n2nc(SCC3CCCCC3)nc2n1 | 98.2 | 9.17 | 16.3 | 11.5 | – | – | – |
| Cc1cc(N2CC[C@@H](C)[C@@H](N(C)c3ncnc4[nH]ccc34)C2)n2nc(SCc3ccc([N+](=O)[O-])cc3)nc2n1 | 36.6 | 26.9 | 59.6 | 29.4 | – | – | – |
| Cc1cc(N2CC[C@@H](C)[C@@H](N(C)c3ncnc4[nH]ccc34)C2)n2nc(SCc3ccc(Cl)cc3)nc2n1 | > 100 | 16 | 26.3 | 18.4 | – | – | – |
| COc1ccc(CSc2nc3nc(C)cc(N4CC[C@@H](C)[C@@H](N(C)c5ncnc6[nH]ccc56)C4)n3n2)cc1 | > 100 | 15.2 | 69.9 | 18.2 | – | – | – |
| O=c1[nH]cc(F)c(=O)[nH]1 [FLUOROURACIL] | 2.37 | 3.79 | 5.89 | 5.75 | 3.25 | 4.76 | 2.67 |
| Cc1cc(N2CC[C@@H](C)[C@@H](N(C)c3ncnc4[nH]ccc34)C2)n2nc(SCc3cc(Cl)ccc3Cl)nc2n1 | 87.5 | 9.85 | 18.9 | 19.2 | – | – | – |
| Cc1cc(N2CC[C@@H](C)[C@@H](N(C)c3ncnc4[nH]ccc34)C2)n2nc(SCc3csc4ccc(Cl)cc34)nc2n1 | > 100 | > 100 | > 100 | > 100 | – | – | – |
| C#CCSc1nc2nc(C)cc(N3CC[C@@H](C)[C@@H](N(C)c4ncnc5[nH]ccc45)C3)n2n1 | > 100 | 18.1 | 62.1 | 35.1 | – | – | – |
| Cc1cc(N2CC[C@@H](C)[C@@H](N(C)c3ncnc4[nH]ccc34)C2)n2ncnc2n1 | 57.9 | 4.35 | 67.4 | 11.3 | 20.9 | 33.8 | 22.2 |
| CCCCCc1c(C)nc2nc(SCc3ccc(Cl)cc3)nn2c1N1CC[C@@H](C)[C@@H](N(C)c2ncnc3[nH]ccc23)C1 | > 100 | > 100 | 32.3 | > 100 | – | – | – |
| Cc1cc(N2CC[C@@H](C)[C@@H](N(C)c3ncnc4[nH]ccc34)C2)n2nc(SCCCc3ccccc3)nc2n1 | > 100 | > 100 | > 100 | > 100 | – | – | – |
| C=CCSc1nc2nc(C)cc(N3CC[C@@H](C)[C@@H](N(C)c4ncnc5[nH]ccc45)C3)n2n1 | > 100 | 32.5 | 40.9 | 35.2 | – | – | – |
| C[C@@H]1CCN(C(=O)CC#N)C[C@@H]1N(C)c1ncnc2[nH]ccc12 [TOFACITINIB] | – | > 100 | – | – | > 100 | > 100 | > 100 |
| Cc1cc(N2CC[C@@H](C)[C@@H](N(C)c3ncnc4[nH]ccc34)C2)n2nc(SCc3ccc(F)cc3)nc2n1 | 12.3 | 11.9 | 44.3 | 26 | – | – | – |
| Cc1cc(N2CC[C@@H](C)[C@@H](N(C)c3ncnc4[nH]ccc34)C2)n2nc(SCc3cc(=O)oc4c3ccc3ccccc34)nc2n1 | > 100 | > 100 | > 100 | > 100 | – | – | – |
| Cc1nc2nc(SCc3ccc(Cl)cc3)nn2c(N2CC[C@@H](C)[C@@H](N(C)c3ncnc4[nH]ccc34)C2)c1C | 99.2 | 90.5 | > 100 | > 100 | – | – | – |
| Cc1cc(N2CC[C@@H](C)[C@@H](N(C)c3ncnc4[nH]ccc34)C2)n2nc(SCc3ccccc3)nc2n1 | 67.2 | 5.87 | 14.3 | 13.9 | – | – | – |
| Cc1ccc(CSc2nc3nc(C)cc(N4CC[C@@H](C)[C@@H](N(C)c5ncnc6[nH]ccc56)C4)n3n2)cc1 | 82.5 | 5.86 | 69.5 | 15.2 | – | – | – |
| Cc1cc(N2CC[C@@H](C)[C@@H](N(C)c3ncnc4[nH]ccc34)C2)n2nc(SCc3nc4ccccc4[nH]3)nc2n1 | 40.2 | 21.2 | > 100 | > 100 | – | – | – |
| Cc1cc(N2CC[C@@H](C)[C@@H](N(C)c3ncnc4[nH]ccc34)C2)n2nc(SCCc3ccccc3)nc2n1 | 66.2 | 6.19 | 28 | 11.8 | – | – | – |
| C[C@@H]1CCN(c2cc(-c3ccccc3)nc3ncnn23)C[C@@H]1N(C)c1ncnc2[nH]ccc12 | > 100 | 84.9 | > 100 | > 100 | – | – | – |
| CCCSc1nc2nc(C)cc(N3CC[C@@H](C)[C@@H](N(C)c4ncnc5[nH]ccc45)C3)n2n1 | 67.1 | 15.5 | 51.2 | 20.9 | – | – | – |
| CCc1cc(N2CC[C@@H](C)[C@@H](N(C)c3ncnc4[nH]ccc34)C2)n2ncnc2n1 | > 100 | 80.2 | 82.2 | > 100 | – | – | – |
| Cc1cc(N2CC[C@@H](C)[C@@H](N(C)c3ncnc4[nH]ccc34)C2)n2nc(SCc3ccccc3Br)nc2n1 | > 100 | 27 | 81.1 | 21.3 | – | – | – |
